Env fusion inh = blocks HIV Env-driven cell-cell fusion. HeLa-JRFL Env/CEM21 cell fusion, luciferase. inhibition, % at 12.3 µM. 360,000 tested, 1.1% active;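 active means mean replicate inhibition score of at least 50 and every replicate individually at or above 50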;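 further: 0% = plate neutral controls and 100% = maraviroc near 300 nM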
Ecoli rRNA inh = inhibits bacterial ribosomal RNA function over humanized ribosomes; E. coli WT GFP vs humanized-ribosome RFP mutants, fluorescence, 24 h; active compounds read low; DMSO median 0, no signal -100; GFP signal change (wild-type ribosome), % (concentration not given with the values); 350,000 tested, 1.6% active; AID 720706;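 active means significant combined selectivity score with lowered wild-type GFP, culture density cut under 30%, mutant RFP and density less affected; inactive means any of these conditions unmet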
FN deposit inh = fibronectin deposition inhibition | AH1F fibroblasts, Alexa488-fibronectin deposition fluorescence, overnight | inhibition, % at 12.6 µM | 350,000 tested, 0.086% active;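 active means mean inhibition across replicates of 30% or more, regardless of how many single replicates reach that level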;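 further: positive control wells lacked labelled fibronectin entirely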
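material = AH1F fibroblast monolayer depositing Alexa488-labelled fibronectin into matrix | amount = 10000 AH1F cells/well | buffer or medium = DMEM plus 2% serum, read in PBS | incubation = 1 h cell adhesion before compound, then overnight fibronectin incubation | detection = fluorescence at 485 nm excitation, 525 nm emission | evaluation = percent inhibition as loss of matrix-bound fibronectin fluorescence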
Vif inh = inhibitors of HIV Vif; 340,000 tested, 0.35% active; inhibition, % at 7.49 µM; HEK293T cells, Vif self-association by quenched fluorescence, imaging, 24 h; in the data active means inhibition above about 50%, passing the limit was not always enough
S100A4 MyoIIA = blocks human S100A4 binding to myosin IIA peptide | P26447 | S100A4/TAMRA-MyoIIA peptide fluorescence polarization | inhibition, % at 10.7 µM | 360,000 tested, 0.14% active | AID 652163;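 active means mean inhibition of at least 70% across replicates, with every replicate also reaching that level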
Target sequence (P26447 whole entry, looked up): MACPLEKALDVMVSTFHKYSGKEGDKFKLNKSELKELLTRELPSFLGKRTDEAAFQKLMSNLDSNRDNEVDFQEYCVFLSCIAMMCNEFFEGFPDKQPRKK
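Test system: S100A4 monomer protein; Medium: HEPES pH 7.2 with CaCl2, KCl, NaCl, DTT, Triton; Probe or stimulus: TAMRA-labelled myosin IIA heavy-chain peptide probe, 5 nM; Doses: one dose per compound; Times: polarization read 5 min after assay mix addition, stable 5–60 min; Benchmarks: neutral control DMSO, positive control TFP.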
miR122 inh = inhibitors of miR-122 in Huh7 cells. Huh7 miR-122 Renilla luciferase sensor, 48 h; neutral wells = 0, positive control = 100. 340,000 tested, 0.3% active. activation (reporter increase), % at 12.5 µM. AID 602342;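 active means mean replicate activation score at least 90 and every replicate individually at or above 90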;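 further: higher luciferase means less miR-122 activity so hits act as miR-122 inhibitors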
* = called active by the depositor; ? = inconclusive; / = no result shown; [ ] = dose if it differs, or a comment. Shown are actives, neighbours in structure and some others; about 2.6% of the full set was active somewhere.

SMILES	Env fusion inh	Ecoli rRNA inh	FN deposit inh	Vif inh	S100A4 MyoIIA	miR122 inh
O=C(CN(C(=O)c1csnn1)c1ccc(F)cc1)NCc1ccc2c(c1)OCO2	-2.6	0.1	-2.0	74.5*	-11.7	/
CC(C)NC(=O)Nc1ccc2c(c1)C(=O)N(C)C[C@H](C)[C@@H](CN(C)S(C)(=O)=O)O2	/	0.0	-8.4	/	/	/
COC(=O)C[C@H]1C[C@@H]2c3cc(NC(=O)C4CCC4)ccc3O[C@@H]2[C@@H](CO)O1	2.4[16.7 µM]	-1.0	-9.5	/	-6.4	0.2[16.7 µM]
Cc1cccc(N(CC(=O)Nc2ccccc2F)S(C)(=O)=O)c1	-20.2	/	2.2	9.0	/	-4.4
Cc1cccc([C@@H]2[C@@H]3C(=O)N(Cc4ccccc4)C(=O)[C@@H]3[C@]3(Cc4ccccc4)C(=O)N(c4ccc(C(F)(F)F)cc4)C(=O)N23)c1	63.8*	-1.1	/	/	-2.1	/
O=C1OC(c2ccccc2)Cc2cc(C(=O)N3CCN(c4ccc(F)cc4)CC3)ccc21 (stereo unspecified)	4.6	-29.4*	-9.9	1.0	-18.6	-2.2
COCCCn1c(-c2ccc(S(=O)(=O)N3CCOCC3)cc2)csc1=Nc1ccccc1	70.2*	/	-2.8	-21.8	/	/
Cc1ccccc1NC(=S)N1CCN(Cc2ccc3c(c2)OCO3)CC1	11.8	/	1.9	2.3	/	-8.0
C[C@H](CO)N1C[C@H](C)[C@@H](CN(C)S(=O)(=O)c2cn(C)cn2)OCCCC[C@H](C)Oc2ccc(NS(=O)(=O)c3ccc(F)cc3)cc2C1=O	24.4[16.7 µM]	-3.7	4.9	/	-30.6	3.8[16.7 µM]
Clc1ccc2c(c1)C(C1=NCCN1)c1ccccc1CS2 (stereo unspecified)	113.5*	/	5.8	-3.2	/	/
C[C@H](CO)N1C[C@H](C)[C@H](CN(C)Cc2ccccc2)Oc2ccc(NS(=O)(=O)c3ccccc3)cc2CC1=O	-32.0[16.7 µM]	-2.0	/	/	86.9*	29.0[16.7 µM]
COn1c(SC(C)C)nc2ccccc2c1=O	-100.7	/	0.1	17.0	/	-3.8
O=[N+]([O-])c1cccc(S(=O)(=O)Nc2nc3ccccc3nc2Nc2cccc(S(=O)(=O)N3CCCCC3)c2)c1	72.0*	5.4	7.4	-1.6	-11.6	/
CCC(Sc1nc2ccncc2[nH]1)C(=O)Nc1ccc(C)c(Cl)c1 (stereo unspecified)	26.5	-41.8	2.3	/	78.6*	8.6
COc1ccc(CN(C)C[C@@H]2Oc3ccc(N(C)C)cc3CC(=O)N([C@@H](C)CO)C[C@H]2C)cc1	/	2.7	/	/	4.0	7.6[16.7 µM]
CCOC(=O)N1CCN(C(=O)C[C@H]2C[C@@]3(C(=O)OC)C(=C[C@H](C(C)(C)C)O[C@@H]3C)N(Cc3ccccc3)C2=O)CC1	20.1	-0.2	-1.0	/	-4.8	/
CNC[C@@H]1Oc2cc(C#CCC(C)C)ccc2S(=O)(=O)N([C@@H](C)CO)C[C@H]1C	15.4[16.7 µM]	-3.9	-9.8	/	-8.6	5.1[16.7 µM]
Cc1c(O)c(=O)n(-c2ccccc2)n1C	-6.8	-16.0*	-3.0	-3.4	2.1	-3.1
CCN(CC)c1ccc2cc(C(N)=O)c(=O)oc2c1	/	6.2	/	131.6*	-2.8	-3.1
Cc1cccc(C)c1OCC(O)Cn1c2ccccc2c2ccccc21 (stereo unspecified)	57.1*	/	16.5	6.3	/	7.0
CC(=O)CSc1ccc(-c2nc3cc(C)c(C)cc3[nH]2)cn1	51.2	-27.4	-1.2	-1.9	-8.0	/
CC(=O)N1CC=C2C(C#N)=C(N)C(C#N)(C#N)C(CCc3ccccc3)C2C1 (stereo unspecified)	-55.1	/	2.0	2.3	/	7.6
Cc1ccccc1S(=O)(=O)N[C@H]1CC[C@@H](CCn2cc(-c3ccc(F)cc3)nn2)O[C@@H]1CO	11.1[16.7 µM]	-4.2	-14.9	/	3.5	17.9[16.7 µM]
C[C@@H](NC(=O)C[C@@H]1C=C[C@H](NC(=O)CN2CCOCC2)[C@H](CO)O1)c1ccccc1	-8.7[16.7 µM]	1.7	-20.7	/	-1.5	/
Cc1ccc(-c2c[n+](CC(=O)Nc3nc(-c4ccccc4)cs3)c3n2CCC3)cc1	7.0	-47.2*	-9.6	-10.9	-1.1	/
SMILES	Env fusion inh	Ecoli rRNA inh	FN deposit inh	Vif inh	S100A4 MyoIIA	miR122 inh
O=C(O)c1cc(S(=O)(=O)Nc2ccccc2Cc2ccccc2)ccc1Cl	1.5	-6.0	-1.7	-3.6	-2.3	/
COCC(=O)N(C)C[C@H]1Oc2cc(C#CCN(C)C)ccc2S(=O)(=O)N([C@@H](C)CO)C[C@H]1C	7.2[16.7 µM]	0.4	9.9	/	111.6*	-8.6[16.7 µM]
O=C1CCCc2ccc3ccccc3c21	5.0	/	-1.0	15.1	-7.5	-2.2
Cc1cc(NC(=O)CCNS(=O)(=O)c2cc(Br)cnc2N)ccc1Br	58.9*	/	-4.7	-6.1	/	15.3
COc1ccc(CNC(=O)C[C@H]2CC[C@@H](NC(=O)c3cccc(F)c3)[C@H](CO)O2)cc1	22.1[16.7 µM]	1.4	2.0	/	2.2	/
COc1ccc(C2C3=C(CC(C)(C)CC3=O)Oc3ncn(CCO)c(=N)c32)cc1OC (stereo unspecified)	-2.6	/	-6.6	?	/	2.0
O=C(C[C@@H]1CC[C@H]2[C@@H](COC[C@H](O)CN2C(=O)Nc2cc(Cl)cc(Cl)c2)O1)N1CCOCC1	4.3[16.7 µM]	-28.5*	-0.6	/	3.3	-4.8[16.7 µM]
CCC1=NN=C(c2ccc(F)cc2)C(c2c[nH]c3ccccc23)N1O (stereo unspecified)	102.9*	/	1.6	-0.7	/	4.9
COc1cc(S(=O)(=O)N2CCCCCC2)c(OC)cc1Br	-15.3	/	-6.7	0.1	/	307.9*
O=C(c1cc(COc2ccc3ncccc3c2)on1)N1CCCCCC1	11.5	/	-1.2	-12.3	-2.9	/
COCC(=O)Nc1ccc2c(c1)C(=O)N(C)C[C@@H](OC)[C@H](C)CN(CC1CC1)[C@@H](C)CO2	/	2.0	-0.4	/	-4.1	/
COc1ccc(S(=O)(=O)N2CCCCC2)cc1NC(=O)CN(Cc1ccco1)Cc1ccco1	76.2*	0.8	/	-29.9	-3.5	5.0
CCCNC(=O)Nc1ccc2c(c1)C(=O)N(C)C[C@H](OC)[C@H](C)CN(C(=O)C1CCCCC1)[C@H](C)CO2	1.5[16.7 µM]	-0.6	/	/	/	/
Cc1ccc(S(=O)(=O)Nc2cccc(S(=O)(=O)N3CCCC3)c2)cc1C	3.2	-2.4	-3.6	-3.2	0.8	122.5*
Cc1ccccc1OCC(=O)Nc1ccccc1-c1ccccc1	28.2	-38.1*	0.6	-2.7	-2.9	/
Cc1ccc(NC(=O)CNCc2cccs2)c(Br)c1	-14.9	-27.2*	-1.2	1.0	-2.7	-4.1
Cc1ccc(S(=O)(=O)N(C)C[C@H]2Oc3ccc(NC(=O)CCCCCC(=O)Nc4ccccc4N)cc3CC(=O)N([C@@H](C)CO)C[C@@H]2C)cc1	0.8[16.7 µM]	1.1	/	/	5.6	0.0[16.7 µM]
CC(C)[C@@H]1COCc2cn(nn2)CCC[C@@H](C)C(=O)N1	/	7.5	-0.5	/	/	/
Cc1nn(C)cc1NC(=O)C[C@H]1CC[C@@H]2[C@H](COc3ccc(NC(=O)C4CCC4)cc3C(=O)N2C)O1	-4.1[16.7 µM]	4.1	-9.8	/	-1.1	2.9[16.7 µM]
COc1cccc(C(=O)N[C@H](C(=O)N2CCC[C@H]2C(=O)NCCc2ccccc2Cl)c2ccccc2)c1	-1.9	-33.6*	10.8	/	27.8	/
CC1CC(Nc2ccccc2)c2ccccc2N1C(=O)c1ccco1 (stereo unspecified)	-28.4	-27.6*	1.0	1.9	0.4	28.0
O=C(Nc1ccc2c(c1)[C@H]1C[C@H](CC(=O)N3CCc4ccccc4C3)O[C@H](CO)[C@H]1O2)C1CCC1	-6.3[16.7 µM]	-7.2	11.1	/	0.0	-3.9[16.7 µM]
COc1cccc(S(=O)(=O)N(C)C[C@H]2Oc3cc(C#CCN(C)C)ccc3S(=O)(=O)N([C@@H](C)CO)C[C@H]2C)c1	-9.1[16.7 µM]	0.0	/	/	3.7	4.3[16.7 µM]

Screening data (PubChem BioAssay)
